Measurements published in ChEMBL document CHEMBL1123594, “Antiradiation compounds. 20. 1-Methylquinolinium(and pyridinium)-2-dithioacetic acid derivatives” (J Med Chem, 1987).

Legend:
[1] = system: Mus musculus; experiment: Percent protective effect was determined in mice using 849 rads for 30 min after (ip) administration of 600 mg/kg; type: functional
[2] = system: Mus musculus; experiment: Percent protective effect was determined in mice using 849 rads for 30 min after (po) administration of 600 mg/kg; type: functional
[3] = system: Mus musculus; experiment: Percent survival was determined over a period of 30 days after intraperitoneal administration of a dose of 18.8 mg/kg in mice; type: functional; details: ip, 720 h
In short: (§1)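 Female C57 B16 mice (18-20 g), groups of 10, dosed ip in water or 10-20% aqueous ethanol (sometimes with Klucel or a Tween). Whole-body 1000-rad γ-irradiation 30 min after dosing. Survival was followed over 30 days, and animals alive beyond 30 days were counted as protected. Testing was done at Walter Reed Army Institute of Research.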

[4] = system: Mus musculus; experiment: Percent survival was determined over a period of 30 days after intraperitoneal administration of a dose of 9.4 mg/kg in mice; type: functional; details: ip, 720 h; in short: as §1
[5] = Toxic dose was determined after (ip) administration of a dose of 18.8 mg/kg in mice at 1000-rad-gamma-radiation for 30 mins; type: toxicity, organism-based; set-up: dose 18.8 mg/kg; details: mouse, in vivo
In short: (§2)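 Drug-toxicity deaths were counted within the radioprotection groups: 10 female C57 B16 mice, dosed by the route stated, then given whole-body 1000-rad γ-irradiation 30 min later. Deaths attributed to compound toxicity occurred before day 5 and were scored separately from the 30-day survival count.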

[6] = system: Mus musculus; experiment: Percent survival was determined over a period of 30 days after intraperitoneal administration of a dose of 4.7 mg/kg in mice; type: functional; details: ip, 720 h; in short: as §1
[7] = system: Mus musculus; experiment: Percent survival was determined over a period of 30 days after intraperitoneal administration of a dose of 2.3 mg/kg in mice; type: functional; details: ip, 720 h; in short: as §1
[8] = Toxic dose was determined after (ip) administration of a dose of 4.7 mg/kg in mice at 1000-rad-gamma-radiation for 30 mins; type: toxicity, organism-based; set-up: dose 4.7 mg/kg; details: mouse, in vivo; in short: as §2
[9] = system: Mus musculus; experiment: Percent survival was determined over a period of 30 days after intraperitoneal administration of a dose of 1.2 mg/kg in mice; type: functional; details: ip, 720 h; in short: as §1
[10] = Toxic dose was determined after (ip) administration of a dose of 2.3 mg/kg in mice at 1000-rad-gamma-radiation for 30 mins; type: toxicity, organism-based; set-up: dose 2.3 mg/kg; details: mouse, in vivo; in short: as §2
[11] = system: Mus musculus; experiment: Percent survival was determined over a period of 30 days after intraperitoneal administration of a dose of 0.6 mg/kg in mice; type: functional; details: ip, 720 h; in short: as §1
[12] = system: Mus musculus; experiment: Percent survival was determined over a period of 30 days after intraperitoneal administration of a dose of 1.17 mg/kg in mice; type: functional; details: ip, 720 h; in short: as §1
[13] = system: Mus musculus; experiment: Percent survival was determined over a period of 30 days after intraperitoneal administration of a dose of 2.34 mg/kg in mice; type: functional; details: ip, 720 h; in short: as §1
[14] = system: Mus musculus; experiment: Percent survival was determined over a period of 30 days after intraperitoneal administration of a dose of 4.69 mg/kg in mice; type: functional; details: ip, 720 h; in short: as §1
[15] = Toxic dose was determined after (ip) administration of a dose of 4.69 mg/kg in mice at 1000-rad-gamma-radiation for 30 mins; type: toxicity, organism-based; set-up: dose 4.69 mg/kg; details: mouse, in vivo; in short: as §2
[16] = Toxic dose was determined after (ip) administration of a dose of 9.4 mg/kg in mice at 1000-rad-gamma-radiation for 30 mins; type: toxicity, organism-based; set-up: dose 9.4 mg/kg; details: mouse, in vivo; in short: as §2
[17] = system: Mus musculus; experiment: Percent protective effect was determined in mice using 825 rads for 30 min after administration of 120 mg/kg; type: functional
[18] = system: Mus musculus; experiment: Percent survival was determined over a period of 30 days after intraperitoneal administration of a dose of 2.4 mg/kg in mice; type: functional; details: ip, 720 h; in short: as §1
[19] = system: Mus musculus; experiment: Percent survival was determined over a period of 30 days after intraperitoneal administration of a dose of 150 mg/kg in mice; type: functional; details: ip, 720 h; in short: as §1
[20] = Toxic dose was determined after (ip) administration of a dose of 150 mg/kg in mice at 1000-rad-gamma-radiation for 30 mins; type: toxicity, organism-based; set-up: dose 150 mg/kg; details: mouse, in vivo; in short: as §2
[21] = system: Mus musculus; experiment: Percent survival was determined over a period of 30 days after intraperitoneal administration of a dose of 75 mg/kg in mice; type: functional; details: Mus musculus, ip, 720 h; in short: as §1
[22] = system: Mus musculus; experiment: Percent survival was determined over a period of 30 days after intraperitoneal administration of a dose of 37.5 mg/kg in mice; type: functional; details: ip, 720 h; in short: as §1
[23] = system: Mus musculus; experiment: Percent survival was determined over a period of 30 days after intraperitoneal administration of a dose of 300 mg/kg in mice; type: functional; details: ip, 720 h; in short: as §1
[24] = Toxic dose was determined in 10-20% ethanol by ip administration in mice. The radiation protective properties were evaluated for groups of 10 mice exposed to 849-rad-gamma-radiation 30 min after dosing.; type: toxicity, organism-based; details: mouse, in vivo
[25] = Toxic dose was determined after (ip) administration of a dose of 1200 mg/kg in mice at 1000-rad-gamma-radiation for 30 mins; type: toxicity, organism-based; set-up: dose 1200 mg/kg; details: mouse, in vivo; in short: as §2
[26] = system: Mus musculus; experiment: Percent survival was determined over a period of 30 days after intraperitoneal administration of a dose of 600 mg/kg in mice; type: functional; details: ip, 720 h; in short: as §1
[27] = system: Mus musculus; experiment: Percent survival was determined over a period of 30 days after intraperitoneal administration of a dose of 1200 mg/kg in mice; type: functional; details: ip, 720 h; in short: as §1

Row | SMILES | survival at 9.4 mg/kg [4] [%] | survival at 4.7 mg/kg [6] [%] | survival at 2.3 mg/kg [7] [%] | LD50 at 0.5 h [16] [mg/kg] | further results
1 | N#CC(C(=O)N1CCCC1)=C([S-])[S-].[K+].[K+] |  |  |  |  | Protective effect [1]: 80%; Protective effect [2]: 30%
2 | CS/C(=C\c1cccc[n+]1C)N1CCOCC1.[I-] | 0 | 0 |  |  | survival at 18.8 mg/kg [3]: 0%; LD50 at 0.5 h [5]: 50 mg/kg
3 | CCCCCCSC(=Cc1cccc[n+]1C)SCCCCCC.[I-] |  | 0 | 0 |  | LD50 at 0.5 h [8]: 5 mg/kg; survival at 1.2 mg/kg [9]: 0%
4 | CCCCSC(=Cc1cccc[n+]1C)SCCCC.[I-] |  |  | 30 |  | LD50 at 0.5 h [10]: 3 mg/kg; survival at 0.6 mg/kg [11]: 0%; survival at 1.2 mg/kg [9]: 10%
5 | CS/C(=C\c1ccc2ccccc2[n+]1C)N1CCCCC1.[I-] |  |  |  |  | survival at 1.17 mg/kg [12]: 30%; survival at 2.34 mg/kg [13]: 70%; survival at 4.69 mg/kg [14]: 10%; LD50 at 0.5 h [15]: 5 mg/kg
6 | CSC(=Cc1cccc(C=C(SC)SC)[n+]1C)SC.[I-] | 30 | 10 | 10 | 25 | 
7 | CSC(=Cc1c2ccccc2cc[n+]1C)SC.[I-] | 20 | 0 | 0 | 15 | 
8 | COc1ccc2c(ccc(C=C(SC)SC)[n+]2C)c1.[I-] | 0 | 0 | 0 | 30 | 
9 | N#CC(C(=O)c1ccccc1)=C([S-])[S-].[K+].[K+] |  |  |  |  | Protective effect [17]: 17%
10 | CS/C(=C\c1ccc2ccccc2[n+]1C)N1CCN(CCCO)CC1.[I-] | 30 | 0 | 0 | > 10 | 
11 | CCSC(=Cc1cccc[n+]1C)SCC.[I-] | 20 | 0 |  | 20 | 
12 | CSC(=Cc1cccc(C)[n+]1C)SC.[I-] | 0 | 0 |  |  | survival at 18.8 mg/kg [3]: 40%; LD50 at 0.5 h [5]: 50 mg/kg
13 | CS/C(=C\c1cccc[n+]1C)N1CCCCC1.[I-] | 80 | 20 |  | 25 | survival at 2.4 mg/kg [18]: 30%
14 | Cc1ccc2c(ccc(CC(=S)[S-])[n+]2C)c1 |  |  |  |  | survival at 150 mg/kg [19]: 10%; LD50 at 0.5 h [20]: 225 mg/kg; survival at 75 mg/kg [21]: 20%; survival at 37.5 mg/kg [22]: 10%
15 | C[n+]1c(CC(=S)[S-])cccc1CC(=S)[S-].[I-].[Na+].[Na+] |  |  |  |  | survival at 300 mg/kg [23]: 0%; LD50 at 0.5 h [24]: > 600 mg/kg; LD50 at 0.5 h [25]: > 600 mg/kg; survival at 600 mg/kg [26]: 0%; survival at 1200 mg/kg [27]: 0%
